Reference: ChEMBL document CHEMBL1142963, “Novel sigma receptor ligands: synthesis and biological profile” (J Med Chem, 2007)
Calls of active or inactive are those of the source. The rule behind the calls is not given here.

Experiments:
[1] = biological target: Sodium-dependent serotonin transporter (Rattus norvegicus, UniProt P31652); assay: Displacement of [3H]citalopram from rat cortex SERT
In short: (§1)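 Rat brain tissue by target: striatum for D1, D2 and DAT; olfactory tubercle for D3; cortex for muscarinic, 5-HT3, 5-HT2A, α1, α2, H1, NMDA and SERT; guinea pig cortex for 5-HT4. Inhibitors at seven to nine concentrations. After incubation, samples were filtered on glass fibre filters, washed three times with ice-cold buffer and counted by liquid scintillation. Ki values were derived by curve fitting.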

[2] = species: Rattus norvegicus; assay: Increase in TG-2 expression in albino Wistar rat primary 14 DIV astroglial cell at 25 uM after 24 hrs by CLSM analysis; assay type: functional
In short: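 Astrocytes at 14 DIV were treated with 25 µM for 24 h and fixed in 4% paraformaldehyde for 20 min. They were blocked with 1% normal serum for 1 h, then incubated overnight with anti-TG-2 monoclonal (1:500), followed by FITC and TRITC anti-IgG (1:64, 2 h each). Confocal imaging at fixed settings measured cytosolic and nuclear fluorescence intensity versus control after nonspecific subtraction.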

[3] = Displacement of [3H]MK-801 from rat cortex NMDA channel; in short: as §1
[4] = biological target: 5-hydroxytryptamine receptor 4 (Cavia porcellus, UniProt O70528); assay: Displacement of [3H][…] from guinea pig cortex 5HT4 receptor; in short: as §1
[5] = biological target: 5-hydroxytryptamine receptor 6 (Rattus norvegicus, UniProt P31388); assay: Displacement of [3H]5HT from rat cloned 5HT6 receptor expressed in HEK293 cells; assay type: cell-based
In short: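 Membranes from HEK-293 cells expressing cloned rat 5-HT6 receptor. Inhibitors at seven to nine concentrations. After incubation, samples were filtered on glass fibre filters, washed three times with ice-cold buffer and counted by liquid scintillation. Ki values were derived by curve fitting.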

[6] = Displacement of [3H]DTG rom guinea pig brain sigma 2 receptor; parameters: species or system Cavia porcellus
[7] = biological target: T1, Adrenergic receptor alpha-2 (Rattus norvegicus, UniProt P22086+P19328+P22909); assay: Displacement of 3H]RX821002 from rat cortex adrenergic alpha-2 receptor; in short: as §1
T1 sequence (P22086 whole entry): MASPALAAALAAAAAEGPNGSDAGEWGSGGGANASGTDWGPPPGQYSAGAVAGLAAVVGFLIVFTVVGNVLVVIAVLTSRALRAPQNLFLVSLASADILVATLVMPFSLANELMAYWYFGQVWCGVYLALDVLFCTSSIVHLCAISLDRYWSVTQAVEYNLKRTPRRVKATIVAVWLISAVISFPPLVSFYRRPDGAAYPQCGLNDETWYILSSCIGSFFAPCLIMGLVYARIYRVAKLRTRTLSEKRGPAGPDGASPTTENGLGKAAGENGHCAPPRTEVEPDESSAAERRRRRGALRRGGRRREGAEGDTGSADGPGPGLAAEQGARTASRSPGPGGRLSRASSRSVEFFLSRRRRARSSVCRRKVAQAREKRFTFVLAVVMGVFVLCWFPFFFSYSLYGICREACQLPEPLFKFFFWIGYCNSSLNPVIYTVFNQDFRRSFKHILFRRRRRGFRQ
T1 sequence (P19328 whole entry): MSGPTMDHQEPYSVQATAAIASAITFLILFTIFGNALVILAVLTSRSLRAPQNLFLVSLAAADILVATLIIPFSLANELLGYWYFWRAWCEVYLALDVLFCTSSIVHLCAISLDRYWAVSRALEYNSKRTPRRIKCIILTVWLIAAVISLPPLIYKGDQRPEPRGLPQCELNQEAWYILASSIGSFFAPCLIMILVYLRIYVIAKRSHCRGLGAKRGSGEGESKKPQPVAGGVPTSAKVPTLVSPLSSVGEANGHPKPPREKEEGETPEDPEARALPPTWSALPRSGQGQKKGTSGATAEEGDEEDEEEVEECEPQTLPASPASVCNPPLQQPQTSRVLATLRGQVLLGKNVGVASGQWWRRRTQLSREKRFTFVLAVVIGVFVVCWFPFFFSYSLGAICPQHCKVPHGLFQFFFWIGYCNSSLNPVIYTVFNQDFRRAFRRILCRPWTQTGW
T1 sequence (P22909 whole entry): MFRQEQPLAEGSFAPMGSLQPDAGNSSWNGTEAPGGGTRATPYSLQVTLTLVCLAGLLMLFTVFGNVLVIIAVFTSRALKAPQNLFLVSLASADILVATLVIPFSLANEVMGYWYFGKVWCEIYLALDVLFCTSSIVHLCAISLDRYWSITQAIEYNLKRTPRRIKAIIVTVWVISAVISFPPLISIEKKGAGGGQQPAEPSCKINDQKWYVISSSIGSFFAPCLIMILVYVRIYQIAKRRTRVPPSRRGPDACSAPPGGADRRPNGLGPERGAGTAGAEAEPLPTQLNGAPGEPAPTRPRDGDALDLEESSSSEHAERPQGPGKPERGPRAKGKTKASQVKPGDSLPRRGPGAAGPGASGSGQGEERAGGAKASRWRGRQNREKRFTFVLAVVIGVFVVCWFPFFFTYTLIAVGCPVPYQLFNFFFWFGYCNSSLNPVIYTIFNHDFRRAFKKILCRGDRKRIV

[8] = species: Rattus norvegicus; assay: Increase of caspase 3 cleavage in albino Wistar rat primary astroglial cells at 25 uM after 24 hrs relative to control; assay type: functional
In short: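 Primary astrocytes from 1–2-day-old Wistar rat brains were grown 14 DIV, then exposed to ligand 25 µM for 24 h. Cells were lysed and sonicated, and 30 µg protein was run on 10% SDS-PAGE. Mean ± SD of four experiments; t test.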

Sequence of 5-hydroxytryptamine receptor 4 (O70528 whole entry): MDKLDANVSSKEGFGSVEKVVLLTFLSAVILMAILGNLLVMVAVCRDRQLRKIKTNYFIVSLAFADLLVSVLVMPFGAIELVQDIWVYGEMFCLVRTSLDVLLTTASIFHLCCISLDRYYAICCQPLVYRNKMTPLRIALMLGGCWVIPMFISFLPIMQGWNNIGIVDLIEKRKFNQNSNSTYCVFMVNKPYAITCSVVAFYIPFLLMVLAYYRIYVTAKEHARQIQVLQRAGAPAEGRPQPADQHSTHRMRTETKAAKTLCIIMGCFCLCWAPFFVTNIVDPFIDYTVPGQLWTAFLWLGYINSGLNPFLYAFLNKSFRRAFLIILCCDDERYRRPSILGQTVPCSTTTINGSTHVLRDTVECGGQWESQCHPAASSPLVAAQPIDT
Sequence of 5-hydroxytryptamine receptor 6 (P31388 whole entry): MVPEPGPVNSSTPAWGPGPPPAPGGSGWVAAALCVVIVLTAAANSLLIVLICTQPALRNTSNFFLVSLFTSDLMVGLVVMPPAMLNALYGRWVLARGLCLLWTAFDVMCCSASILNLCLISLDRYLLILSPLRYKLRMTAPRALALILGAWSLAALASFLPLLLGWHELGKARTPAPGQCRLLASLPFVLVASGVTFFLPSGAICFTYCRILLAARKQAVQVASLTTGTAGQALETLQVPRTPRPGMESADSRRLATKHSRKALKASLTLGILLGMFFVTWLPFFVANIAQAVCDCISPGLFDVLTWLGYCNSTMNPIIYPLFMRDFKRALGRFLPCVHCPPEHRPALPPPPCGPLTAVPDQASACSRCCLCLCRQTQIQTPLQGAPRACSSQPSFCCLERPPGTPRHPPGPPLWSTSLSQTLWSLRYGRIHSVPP
Sequence of Sodium-dependent serotonin transporter (P31652 whole entry): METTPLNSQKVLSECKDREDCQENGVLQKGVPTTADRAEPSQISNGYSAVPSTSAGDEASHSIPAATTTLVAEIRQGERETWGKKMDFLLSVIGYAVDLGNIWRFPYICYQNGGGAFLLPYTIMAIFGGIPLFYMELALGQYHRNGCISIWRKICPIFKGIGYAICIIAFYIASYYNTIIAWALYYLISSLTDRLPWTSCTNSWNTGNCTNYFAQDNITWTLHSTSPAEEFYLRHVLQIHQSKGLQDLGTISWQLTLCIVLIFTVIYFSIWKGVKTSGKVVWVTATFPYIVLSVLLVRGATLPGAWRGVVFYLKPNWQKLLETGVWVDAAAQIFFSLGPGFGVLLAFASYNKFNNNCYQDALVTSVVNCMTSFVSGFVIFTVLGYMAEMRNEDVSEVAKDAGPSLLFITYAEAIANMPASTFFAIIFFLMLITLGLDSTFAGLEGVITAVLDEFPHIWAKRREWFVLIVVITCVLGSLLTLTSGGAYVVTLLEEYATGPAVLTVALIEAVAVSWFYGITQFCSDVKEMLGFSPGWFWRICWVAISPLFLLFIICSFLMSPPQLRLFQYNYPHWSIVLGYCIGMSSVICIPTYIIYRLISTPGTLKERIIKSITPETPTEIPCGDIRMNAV

**Q.** Which results are given for `COC(=O)C1(c2ccc(C)cc2)CC1CN1CCC(O)(c2ccccc2)CC1` (stereo not drawn)?
**A.** Ki [1]: > 10 µM; Activity [2]: Active; Ki [3]: > 10 µM; Ki [4]: > 10 µM; Ki [5]: > 10 µM; Ki [6]: 0.0508 µM; Ki [7]: 9.414 µM; Activity [8]: Active
